Here are results for 51 compounds from PubChem BioAssay AID624066 (The Scripps Research Institute Molecular Screening Center, 2012).

“And” between values parts separate entries of the source, which are not always exact repeats. Equal values may be shown once. The source made the active and inactive calls.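 Rule for the calls: active = IC50 of 10 µM or lower; inactive = IC50 above 10 µM.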

For orientation: IC50 means the concentration at which inhibition is half-maximal.

This assay deals with Insulin-degrading enzyme (Homo sapiens) (UniProt P14735). Put plainly: IDE inhibitors with FRET1 peptide substrate, late-stage follow-up, artefact control for IDE inhibitor project, biochemical, fluorogenic FRET1 peptide, fluorescence, powder samples (AID 624066). The following applies: recombinant IDE. The procedure, abridged: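 System: purified recombinant wild-type IDE. Buffer or medium: pH 7.4 HEPES buffer with NaCl, MgCl2, 0.1% BSA. Reagent: fluorogenic FRET1 peptide substrate at 1 µM final. Incubation: 2 h kinetic read at 22 °C, 2-min intervals. Technique: fluorescence intensity at 385 nm emission, 335 nm excitation. Replicates: triplicate.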
Sequence of Insulin-degrading enzyme (Homo sapiens) (P14735 whole entry, looked up): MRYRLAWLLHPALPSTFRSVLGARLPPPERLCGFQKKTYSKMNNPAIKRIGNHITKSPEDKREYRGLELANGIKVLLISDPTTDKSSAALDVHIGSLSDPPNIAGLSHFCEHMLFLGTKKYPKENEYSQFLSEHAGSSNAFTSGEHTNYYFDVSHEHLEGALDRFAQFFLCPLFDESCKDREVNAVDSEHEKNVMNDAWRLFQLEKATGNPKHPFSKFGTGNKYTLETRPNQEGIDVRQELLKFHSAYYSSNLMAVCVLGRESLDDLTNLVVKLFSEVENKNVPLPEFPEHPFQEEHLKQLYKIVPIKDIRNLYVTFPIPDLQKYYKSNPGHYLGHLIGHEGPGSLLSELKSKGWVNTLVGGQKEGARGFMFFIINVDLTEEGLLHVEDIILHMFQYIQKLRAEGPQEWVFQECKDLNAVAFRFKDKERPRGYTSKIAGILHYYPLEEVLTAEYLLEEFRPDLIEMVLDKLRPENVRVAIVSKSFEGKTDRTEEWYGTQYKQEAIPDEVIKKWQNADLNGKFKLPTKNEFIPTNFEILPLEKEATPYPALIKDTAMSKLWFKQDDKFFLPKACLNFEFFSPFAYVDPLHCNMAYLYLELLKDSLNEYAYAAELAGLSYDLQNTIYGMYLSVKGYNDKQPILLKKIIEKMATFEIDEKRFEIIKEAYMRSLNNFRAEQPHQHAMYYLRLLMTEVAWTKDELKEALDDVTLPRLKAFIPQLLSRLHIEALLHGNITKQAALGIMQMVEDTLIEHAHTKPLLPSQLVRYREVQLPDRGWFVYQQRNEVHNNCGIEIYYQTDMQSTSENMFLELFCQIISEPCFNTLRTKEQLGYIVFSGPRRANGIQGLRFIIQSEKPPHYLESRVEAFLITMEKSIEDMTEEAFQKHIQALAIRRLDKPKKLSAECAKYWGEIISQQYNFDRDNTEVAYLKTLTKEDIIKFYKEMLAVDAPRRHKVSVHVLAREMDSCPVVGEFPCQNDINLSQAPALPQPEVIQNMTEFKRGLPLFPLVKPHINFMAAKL
As to `COc1ccc(-c2nc(C(=O)Nc3cccc(C(F)(F)F)c3)cs2)cc1`, the IC50 is > 100 µM (inactive).
For `Cc1nc(-c2cccnc2)sc1C(=O)Nc1cccc(C(F)(F)F)c1` the value was > 100 µM (inactive); for `Cn1c(=O)c(C(=O)CN2CCCc3ccccc32)c(N)n(Cc2ccccc2)c1=O`, 0.4 µM; for `COc1ccc(C(=O)N2CCN(C(=O)C3COc4ccccc4O3)CC2)cc1OC` (stereo unspecified), 1.2 µM and > 10 µM (inactive) and > 100 µM (inactive).
As for `Clc1cccc(-c2nnc(SCc3nc4ccccc4[nH]3)n2-c2ccccc2)c1`, the IC50 result is “inactive”.
As for `COc1ccc(NC(=O)CSc2nnc(CN3CCOCC3)n2C)cc1Cl`, the IC50 was > 100 µM (inactive).
Then `O=C(CSc1nnc(-c2cccc(Cl)c2)n1Cc1ccco1)c1ccc2ccccc2c1`, with > 100 µM (inactive); and `COc1ccc(C(=O)N2CCCN(C(=O)C3CCc4ccccc4O3)CC2)cc1OC` (stereo unspecified), with > 10 µM (inactive).
Then `Clc1cccc(-c2nnc(SCc3nc4ccccc4[nH]3)n2Cc2ccco2)c1`, with 5 µM; and `O=C(c1ccc2c(c1)OCCO2)N1CCN(C(=O)C2CCc3ccccc3O2)CC1` (stereo unspecified), with > 10 µM (inactive); and `COc1ccc(C(=O)N2CCN(C(=O)C3CCc4ccccc4O3)CC2)cc1OC` (stereo unspecified), with > 10 µM (inactive).
Then `O=C(c1ccc2c(c1)OCO2)N1CCN(C(=O)C2CCc3ccccc3O2)CC1` (stereo unspecified), with > 10 µM (inactive); and `O=C(CSc1nnc(-c2cccc(Cl)c2)n1Cc1ccco1)Nc1ccccc1C(F)(F)F`, with > 100 µM (inactive).
Regarding `COc1cc(/C=C2\SC(=S)N(NC(C)=O)C2=O)ccc1OC(=O)c1ccco1`, the IC50 was > 10 µM (inactive).
For the compound `Nc1c(C(=O)Nc2nccs2)sc2nc(-c3cccs3)cc(C(F)(F)F)c12`, the IC50 is > 100 µM (inactive).
With `COc1cccc(-c2nnc(SCc3nc4ccccc4[nH]3)n2Cc2ccco2)c1`, the 50% inhibitory concentration (IC50) was 6.4 µM.
Then `O=C(Nc1ccc2oc(-c3cccnc3)nc2c1)c1ccc2c(c1)OCCO2`, with > 100 µM (inactive); and `COc1ccc(C(=O)N2CCCN(C(=O)C3COc4ccccc4C3)CC2)cc1OC` (stereo unspecified), with > 10 µM (inactive); and `O=C(c1ccc2c(c1)OCO2)N1CCCN(C(=O)C2CCc3ccccc3O2)CC1` (stereo unspecified), with > 10 µM (inactive).
`Cc1cccc(-c2nnc(SCc3nc4ccccc4[nH]3)n2Cc2ccco2)c1`: the IC50 was 9 µM and 6.4 µM.
As to `O=C(CSc1nnc(-c2cccc(Cl)c2)n1Cc1ccco1)Nc1ccc2c(c1)OCCO2`, the IC50 is > 100 µM (inactive).
For `COc1ccc(C(=O)N2CCN(C(=O)C3COc4ccccc4C3)CC2)cc1OC` (stereo unspecified) the value was > 10 µM (inactive).
For `O=C(c1ccc2c(c1)OCO2)N1CCCN(C(=O)C2COc3ccccc3O2)CC1` (stereo unspecified) the value was > 10 µM (inactive); for `Cc1c(CCC(=O)NCCCn2ccnc2)c(=O)oc2cc3oc4c(c3cc12)CCCC4`, 5 µM; for `O=C(c1ccc2c(c1)OCCO2)N1CCCN(C(=O)C2COc3ccccc3C2)CC1` (stereo unspecified), > 10 µM (inactive).
For `O=C(c1ccc2c(c1)OCO2)N1CCN(C(=O)C2COc3ccccc3C2)CC1` (stereo unspecified) the value was > 10 µM (inactive).
Consider `O=C(C1CC1)N1CCN(c2ccnc3cc(Cl)ccc23)CC1`, for which the IC50 was > 100 µM (inactive).
For the compound `O=C(Nc1cccc(C(F)(F)F)c1)c1csc(-c2ccccc2)n1`, the IC50 is > 100 µM (inactive).
For `Cc1ccc(C)c(N2C(=N)S/C(=C\c3ccc(-c4ccccc4C(=O)O)o3)C2=O)c1` the value was “inactive”; for `O=C(CSc1nnc(-c2cccc(Cl)c2)n1Cc1ccco1)Nc1ccc2cn[nH]c2c1`, > 100 µM (inactive); for `CC(Sc1nnc(-c2cccnc2)n1-c1ccccc1F)C(=O)N1CCCc2ccccc21` (stereo unspecified), > 100 µM (inactive).
Then `O=C(O)c1ccccc1NS(=O)(=O)c1cccc(-n2sc3ccccc3c2=O)c1`, with 5 µM; and `O=C(Nc1cccc(C(F)(F)F)c1)c1csc(-c2ccncc2)n1`, with 5 µM; and `Cn1c(SCc2nc3ccccc3[nH]2)nnc1-c1cccc(Cl)c1`, with > 100 µM (inactive).
Then `CCN(CC)c1ccc(/C=C2\C(=N)N3N=C(CC(=O)N4CCOCC4)SC3=NC2=O)cc1`, with > 100 µM (inactive); and `O=C(c1ccc2c(c1)OCCO2)N1CCCN(C(=O)C2COc3ccccc3O2)CC1` (stereo unspecified), with > 10 µM (inactive).
As to `Cc1ccc(NC(=O)CSc2nnc(-c3cccc(Cl)c3)n2Cc2ccco2)c(C)c1`, the IC50 was > 100 µM (inactive).
Then `O=C(c1ccc2c(c1)OCCO2)N1CCN(C(=O)C2COc3ccccc3C2)CC1` (stereo unspecified), with > 10 µM (inactive).
For `O=c1c2ccccc2sn1-c1cc(S(=O)(=O)N2CCOCC2)ccc1N1CCOCC1` the value was 0.2 µM; for `O=C(c1ccc2c(c1)OCO2)N1CCN(C(=O)C2COc3ccccc3O2)CC1` (stereo unspecified), > 10 µM (inactive).
`Cc1ccc(-c2nc(C(=O)Nc3cccc(C(F)(F)F)c3)cs2)cc1`: the IC50 is > 100 µM (inactive).
Then `COc1ccc(C(=O)N2CCCN(C(=O)C3COc4ccccc4O3)CC2)cc1OC` (stereo unspecified), with > 10 µM (inactive).
Regarding `O=C(Nc1cccc(C(F)(F)F)c1)c1csc(Cc2cccc(C(F)(F)F)c2)n1`, the IC50 was > 100 µM (inactive).
For `O=C(Nc1cc(C(F)(F)F)cc(C(F)(F)F)c1)c1csc(-c2ccncc2)n1` the value was > 100 µM (inactive).
As for `O=C(c1ccc2c(c1)OCO2)N1CCCN(C(=O)C2COc3ccccc3C2)CC1` (stereo unspecified), the IC50 is > 10 µM (inactive).
In the case of `CCOc1ccc2[nH]c3c(N4CCN(C(=O)c5ccco5)CC4)ncnc3c2c1`, the IC50 result is “inactive”.
On to `O=C(c1ccc2c(c1)OCCO2)N1CCN(C(=O)C2COc3ccccc3O2)CC1` (stereo unspecified), for which the IC50 is > 10 µM (inactive).
For `O=C(c1ccc2c(c1)OCO2)N1CCN(C(=O)[C@@H]2COc3ccccc3O2)CC1` the value was > 10 µM (inactive); for `O=C(c1ccc2c(c1)OCO2)N1CCN(C(=O)[C@H]2COc3ccccc3O2)CC1`, > 10 µM (inactive).
For `O=C(c1ccc2c(c1)OCCO2)N1CCCN(C(=O)C2CCc3ccccc3O2)CC1` (stereo unspecified) the value was > 10 µM (inactive); for `O=C(Nc1cccc(C(F)(F)F)c1)c1csc(-c2cccc(C(F)(F)F)c2)n1`, > 100 µM (inactive).
